Compounds with a hit are over-represented: about 2.1% of the library has one in this group of screens.
Autophagy HCS = modulators of autophagy; MEF GFP-LC3 puncta imaging; test concentration mostly 10 µM; calls only at 10 µM (by protocol); 190,000 tested, 0.98% active; AID 463193;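 active = percentage of spot-positive cells more than 3 SD above its plate mean, without a fluorescence outlier flag or 80% toxicity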;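 also: spot-positive cell cutoff set from DMSO-treated cells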
ABCG2 block = human ABCG2 inhibition, ABCB1 as counter-screen; IgMXP3 cells, JC-1 efflux, flow cytometry; inhibition, % at 6.6 µM; AID 1325; 190,000 tested, 0.1% active;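 active = inhibition above 80%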;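 also: 0% = DMSO and 100% = nicardipine control wells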
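Test system: IgMXP3 (ABCG2) plus far-red-tagged CCRF-Adr (ABCB1) cells / Amount: 3 million cells/mL in well / Reagent: JC-1 transporter substrate / Timing: 10 min compound exposure, 25 °C / Signal: flow cytometry, 530 nm JC-1 signal / Read-out: percent efflux inhibition, scaled nicardipine 100% to DMSO 0% / Benchmarks: nicardipine as high control, DMSO as low control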
bCat nuc transl = alters nuclear translocation of beta-catenin in HeLa cells; AID 1665; immunofluorescence imaging; nuclear translocation activity, % at 5 µM; 190,000 tested, 0.3% active;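 active = nuclear translocation activity above 50% at 5 µM, with a well cell count of 50 or more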;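 also: per-cell ratio of nuclear to cytoplasmic median beta-catenin stain intensity; plate controls were DMSO negative control for no effect and GSK-3 inhibitor IX positive control for full effect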
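System: HeLa cells, endogenous beta-catenin; compound dosing: 5 µM primary single dose, 0.1% DMSO, 0.02–20 µM confirmation series; incubation: 24 h compound exposure at 37°C, 5% CO2; signal: beta-catenin immunofluorescence imaging with DAPI; evaluation: % activation, nuclear-to-cytoplasmic median beta-catenin signal ratio per cell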
MT stabilizer = stabilizes microtubules in HeLa cells; HeLa tubulin immunostaining HCS, 24 h; share of cells brighter than vehicle mean+2SD; 200,000 tested, 0.83% active; % tubulin-high responders, % at 10 µM;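 active = plate Z-score above 3 for both tubulin-high and condensed-nucleus cell shares, with cell loss under 80%, at 10 µM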;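 also: anti alpha tubulin signal scored within the nucleus-defined area of each cell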
Arbovirus inh = arbovirus infection inhibition; arbovirus infection cell-based antiviral screen; inhibition, % at 10 µM; AID 1251; 200,000 tested, 0.37% active; in the data active = inhibition above about 30%
ABCB1 inh = blocks JC-1 efflux by human ABCB1 transporter; P08183; CCRF-Adr cells, flow cytometry; inhibition, % at 6.6 µM; 190,000 tested, 0.067% active; in the data active = inhibition above about 40%;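 also: 0% = vehicle and 100% = reference inhibitor; higher value means more JC-1 retained so stronger ABCB1 efflux block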
An asterisk follows results filed as active; i = inactive; · = no result shown; + = active, no number; ! = a repeat was not active.

SMILES	Autophagy HCS	ABCG2 block	bCat nuc transl	MT stabilizer	Arbovirus inh	ABCB1 inh
OC(COc1ccc(CNCCc2ccc(C(F)(F)F)cc2)cc1)CN1CCCCC1 (stereo not given)	+	0	13	4	-38	0
CCC(C)[C@H](NC(=O)NC(C)C)C(=O)O (stereo not given in full)	i	2	0	3	2	1
CC1=C(C(=O)Nc2ccc(Cl)cc2)C(c2ccncc2)C(C#N)=C(SCC(N)=O)N1 (stereo not given)	i	4	2	3	17	1
Cc1ccc(-n2c(O)c(C=Nc3ccc4c(c3)OCO4)c3ccccc3c2=O)cc1C	+	0	1	5	-16	0
Cn1c(=O)[nH]c2nnc(-c3ccc(Cl)c(Cl)c3)nc2c1=O	·	·	0	·	·	·
O=C1CC(c2cccnc2)c2cc3c(cc2N1)OCO3 (stereo not given)	i	-3	-2	4	3	-2
Cc1ccc(S(=O)(=O)N2CCOCC2)cc1C(=O)N1CCN(S(=O)(=O)c2cccs2)CC1	·	·	-1	·	·	·
Cc1cccc(Oc2cc([N+](=O)[O-])cc3c2C(=O)Nc2ccccc2O3)c1	i	21	8	3	0	9
CCCNC(=O)c1cc2ccccc2c(=O)o1	i	5	-2	2	0	0
Cc1cc(NC(=O)c2ccc3c(c2)C(=O)N(C)C3=O)no1	i	1	0	3	0	0
Cc1ccc(-c2csc(-c3c[nH]c4ccccc34)n2)c(C)c1	i	2	2	37*	-42	0
Cc1ccc(Cl)c(NC(=O)COC(=O)c2ccccc2C(=O)c2ccc(Cl)c([N+](=O)[O-])c2)c1Cl	+	-1	4	6	-40	10
CSc1ccc(NC(=O)N2CC=C(n3c(=O)[nH]c4ccccc43)CC2)cc1	i	14	-2	31*	-9	1
CC1CCC(C(C)C)C(OC(=O)Cn2c(-c3ccc(Br)cc3)[n+](C)c3ccccc32)C1 (stereo not given)	+!	-3	-4	3	-33	-1
N#CCCn1cc(/C=N/O)c(-c2ccc(-c3ccccc3)cc2)n1	i	2	-7	4	-16	0
CCOc1ccc(NC(=O)/C(C#N)=C/c2ccc(N3CCCC3)c(C)c2)cc1	+	1	5	3	-13	1
COc1ccc(N2C(=O)CCC2=O)c(OC)c1	i	4	2	4	12	1
CCOC(=O)c1c(NC(=O)c2ccccc2N(C)S(=O)(=O)c2ccccc2)sc2c1CCCC2	i	14	60*	13*	-5	3
Cc1nnc(SCc2nc3ccccc3s2)n1-c1ccccc1	i	25	1	3	-4	1
Cc1cccc(NC(=S)NNC(=O)c2ccccc2OC(F)F)c1	i	-2	2	3	-19	-2
COc1ccc(NS(=O)(=O)c2cccc(C(=O)NNC(=O)c3cc(C)oc3C)c2)cc1	i	1	-1	2	-2	0
C#CCN1C(=O)S/C(=C/C=C/c2ccc(N(C)C)cc2)C1=O	+	11	-2	5	-13	3
Cc1ccccc1Cn1cc(NC(=O)c2nn(C)cc2Cl)cn1	i	4	4	4	-22	0
Cc1nn(C)cc1CN(C)Cc1ccc(OCC(O)CN2CCCCC2)cc1 (stereo not given)	i	0	0	4	34*	0
CC(C)CCOc1ccc(/C=C2\CCn3c2nc2cc(C(=O)O)ccc2c3=O)cc1	i	-11	0	4	38*	-2
SMILES	Autophagy HCS	ABCG2 block	bCat nuc transl	MT stabilizer	Arbovirus inh	ABCB1 inh
CC(C)OC(=O)CCCN1C(=O)c2ccc(N)cc2C1=O	i	6	-5	4	6	1
O=C(CCl)Nc1cccc(S(=O)(=O)N2CCCCCC2)c1	i	-1	31	13*	-20	0
Nc1[nH]n2c(=O)c3c(nc2c1N=Nc1ccccc1)CCCC3	i	0	9	14	-15	0
O=C1CC(c2cccc(Cl)c2)c2cc3c(cc2N1)CCC3 (stereo not given)	i	2	0	32*	-16	1
Cc1cc(C)c(N=Cc2c(O)n(-c3nccs3)c(=O)c3ccccc23)c(C)c1	i	11	1	3	2	4
CCc1nnc(NC(=O)Cc2ccc(OC)c(OC)c2)s1	i	16	0	3	4	1
Cc1cc(C(=O)N/N=C/c2c(C)nn(-c3ccccc3)c2Cl)n[nH]1	·	·	0	·	·	·
CCOCCCNC(=O)N[C@@H](Cc1ccccc1)C(=O)OC	i	0	0	2	0	0
CC(C)C(=O)c1cn(CC(=O)NCc2ccco2)c2ccccc12	i	2	-4	4	3	0
Cc1ccc(CNC(=O)c2ccc(N3CCCC3=O)cc2)cc1	i	4	3	1	4	1
O=C(Nc1ccccc1)Nc1snnc1C(=O)Nc1cccc(O)c1	i	0	4	2	48*	0
Cc1cccc(Sc2nc(-c3ccccc3)ncc2C(=O)O)c1	i	2	-1	5	32*	0
CCOc1ccccc1CNC(=O)CCCc1cn(C)c2ccccc12	+	13	5	2	11	0
CN1CCN(CCCNC(=O)c2ccc(/C=C3\Sc4ccccc4N(Cc4ccc(F)cc4)C3=O)cc2)CC1	i	5	4	2	-31	2
CCOC(=O)CSc1nc(=O)n2cccc(C)c2n1	+	2	0	2	14	1
CCOC(=O)c1c(NC(=O)C(C)Sc2cccc[n+]2[O-])sc2c1CCN(Cc1ccccc1)C2 (stereo not given)	i	9	0	2	-1	17
C=CCn1c(SCc2c(C)noc2C)nnc1C1COc2ccccc2O1 (stereo not given)	i	8	-7	2	71*	2
Cc1ccc(C(NC(=O)N2CCCC2)C(Cl)Cl)cc1F (stereo not given)	i	2	-1	2	7	1
O=C(NN=C1CCCCC1)NC1CCCCC1	i	0	-2	3	-14	0
COc1cccc(NC(=O)N2CCN(c3cccc(C)c3C)CC2)c1	+	17	·	6	-26	1
Fc1ccc(N/N=C(/c2ccccc2)c2ccccn2)cc1	i	17	0	4	-2	1
Cc1ccc(Cn2nnc3c(=O)[nH]c(C4CCN(S(=O)(=O)c5ccccc5)CC4)nc32)cc1	i	1	-1	3	-14	0
N/C(=N\OC(=O)c1cc(Br)ccc1Cl)c1ccccn1	i	27	-2	3	-4	2
COc1ccc(/C=N/NC(=O)c2ccc(Br)cc2)cc1Cn1cc(Cl)cn1	i	-4	1	4	-1	0
COCCn1c(SCC(=O)c2ccc(F)cc2)nnc1C(C)C	+	-8	-4	2	-3	-1

Screening results (PubChem BioAssay)
